The nature of data set [1]: Permeability of the compound by PAMPA assay at pH 5. Type of data set: ADME.
Data set [2] in a line: Solubility of the compound at pH 7.4. It counts as physicochemical. The following applies: buffer. In short, it runs like this: (§1)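 Solubility measured at pH 5.0, 6.2 and 7.4.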
The target of data set [3] is T1, Eukaryotic initiation factor 4A-I (Homo sapiens, UniProt P60842). Put plainly: Inhibition of recombinant eIF4A1 assessed as eIF4A1/[32P]mRNA complex formation after 10 mins by scintillation counting. In short, it runs like this:
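Binding of eIF4AI to radiolabelled RNA. Mean of three experiments with standard error of the mean.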

Data set [4] in a line: Metabolic stability in human plasma assessed as compound remaining after 3 hrs. Type of data set: ADME, cell-free. The following applies: read-out: Stability. In a few lines:
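Stability in human plasma measured as percent compound remaining after 3 h.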

The nature of data set [5]: Solubility of the compound at pH 6.2. Type of data set: physicochemical. The following applies: buffer. In a few lines:
as §1

Data set [6] in a line: Metabolic stability in mouse liver microsomes assessed as compound remaining after 1 hr. It counts as ADME, Microsome. The following applies: read-out: Stability. In a few lines: (§2)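 Incubation with human or murine liver microsomes, read as percent compound remaining after 1 h.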
The subject of data set [7] is Mus musculus. Put plainly: Hematotoxicity in C57Bl/6 mouse assessed as effect on CD4 T cells at 0.2 mg/kg, ip administered for 5 days measured 2 hrs post last dose by FACS analysis. Also on record: dose 0.2 mg/kg, route intraperitoneal. It counts as organism-based, T-cell. To be noted: in vivo.
In another data set the test system is BJAB. Put plainly: Cytotoxicity against human BJAB cells after 72 hrs by PI-staining based flow cytometric analysis. It counts as functional, cell-based. In a few lines: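 BJAB cells exposed 72 h to a concentration series. Viability by propidium iodide staining and flow cytometry, plotted relative to vehicle (DMSO). Mean of three experiments.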
Data set [8] concerns Mus musculus. Put plainly: Hematotoxicity in C57Bl/6 mouse assessed as effect on […] T cells at 0.2 mg/kg, ip administered for 5 days measured 2 hrs post last dose by FACS analysis. Type of data set: organism-based, T-cell. The arrangement: dose 0.2 mg/kg, route intraperitoneal. The following applies: in vivo.
The nature of data set [9]: Permeability of the compound by PAMPA assay at pH 7.4. Type of data set: ADME.
Data set [10] is described as follows: Metabolic stability in human liver microsomes assessed as compound remaining after 1 hr. Type of data set: ADME, Microsome. To be noted: read-out: Stability. In short, it runs like this: as §2
The nature of data set [11]: Permeability of the compound by PAMPA assay at pH 6.2. Type of data set: ADME.
The subject of data set [12] is Mus musculus. Put plainly: Hematotoxicity in C57Bl/6 mouse assessed as effect on Ly-6G myeloid cells at 0.2 mg/kg, ip administered for 5 days measured 2 hrs post last dose by FACS analysis. It counts as organism-based. The arrangement: dose 0.2 mg/kg, route intraperitoneal. The following applies: in vivo.
Data set [13] addresses T1, Eukaryotic initiation factor 4A-I. Put plainly: Inhibition of eIF4A1-mediated protein synthesis in human BJAB cells assessed as inhibition of [35S]Met incorporation after 1 hr by scintillation counting. It counts as cell-based. In short, it runs like this:
(§3)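 BJAB lymphoma cells exposed to compound for 1 h or 72 h. Protein synthesis measured as 35S-Met incorporation, normalised to total protein content and expressed relative to DMSO vehicle. Duplicates.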

For data set [14] the target is unchanged. Put plainly: Inhibition of eIF4A1-mediated protein synthesis in human BJAB cells assessed as inhibition of [35S]Met incorporation after 72 hr by scintillation counting. Type of data set: cell-based. In short, it runs like this: as §3
For data set [15], the target named is Eukaryotic initiation factor 4A-I (Oryctolagus cuniculus) (UniProt P29562). Put plainly: Inhibition of eIF4A1-mediated FF/HCV/Ren cap-dependent mRNA translation in rabbit reticulocyte lysate by reporter gene assay.
Eukaryotic initiation factor 4A-I (Oryctolagus cuniculus), sequence (P29562 whole entry): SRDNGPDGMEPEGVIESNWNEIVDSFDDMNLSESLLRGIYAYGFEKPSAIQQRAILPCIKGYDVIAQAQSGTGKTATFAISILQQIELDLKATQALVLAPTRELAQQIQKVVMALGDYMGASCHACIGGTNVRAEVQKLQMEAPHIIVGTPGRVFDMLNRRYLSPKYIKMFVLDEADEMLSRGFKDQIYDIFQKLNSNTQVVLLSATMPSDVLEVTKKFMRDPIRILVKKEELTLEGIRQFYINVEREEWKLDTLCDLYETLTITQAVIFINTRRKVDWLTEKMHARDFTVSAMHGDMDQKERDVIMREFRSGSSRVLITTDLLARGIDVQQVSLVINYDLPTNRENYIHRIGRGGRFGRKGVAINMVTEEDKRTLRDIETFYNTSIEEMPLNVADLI
The target in data set [16] is T1, Eukaryotic initiation factor 4A-I. Put plainly: Inhibition of recombinant eIF4A1 assessed as depletion of eIF4A1/2 from eIF4F complex at 1 to 10 uM after 1 hr by Western blot analysis. In a few lines: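 eIF4F complex isolated by m7GTP affinity purification. Eluates resolved on 10% SDS-PAGE, then Western blot for eIF4E and eIF4AI/II.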
For data set [17] the target is unchanged. Put plainly: Inhibition of recombinant eIF4A1 assessed as eIF4A1/[32P]mRNA complex formation at 1 to 10 uM after 10 mins by scintillation counting in presence of hippuristanol.
Data set [18] has as its system Mus musculus. Put plainly: Hematotoxicity in C57Bl/6 mouse assessed as effect on B220 pre-B/B cells at 0.2 mg/kg, ip administered for 5 days measured 2 hrs post last dose by FACS analysis. It counts as organism-based. The arrangement: dose 0.2 mg/kg, route intraperitoneal. To be noted: in vivo.
Another data set relates to lymphoma. Put plainly: Potentiation of doxorubicin antitumor activity against mouse Eu-myc/myr-AKT lymphoma cells xenografted in C57Bl/6 mouse assessed as tumor-free survival at 0.2 mg/kg, ip administered daily for 5 days. It counts as functional, organism-based. The arrangement: dose 0.2 mg/kg. In a few lines: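 C57Bl/6 mice, 6-8 weeks old, received 10^6 Eμ-myc/(myr)Akt lymphoma cells intravenously. Dosing began when tumours were palpable: test agent 0.2 mg/kg i.p. daily for 5 d in PEG 400/5.2% Tween 80, with doxorubicin 10 mg/kg given once on day 2. n=5 per group. Read-out was tumour-free survival (Kaplan-Meier).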

Data set [19] is described as follows: Solubility of the compound at pH 5. To be noted: buffer. It counts as physicochemical. In a few lines: as §1
Data set [20] can be described thus: Plasma protein binding in human after 4 hrs. It counts as ADME, cell-free. The following applies: read-out: PPB (converted). In a few lines: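 Human plasma protein binding measured after 4 h exposure.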
The target of data set [21] is T1, Eukaryotic initiation factor 4A-I. Put plainly: Inhibition of eIF4A1-mediated protein synthesis in human HeLA cells assessed as inhibition of [35S]Met incorporation by scintillation counting. Type of data set: cell-based. In a few lines: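 HeLa cells treated with compound or DMSO vehicle. Protein synthesis measured as 35S-Met incorporation, normalised to total protein content and expressed relative to the DMSO control. Values are the average of duplicates with the error of the mean.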

Calls of active or inactive are those of the source. The rule behind the calls is not given here.

T1 sequence (P60842 whole entry): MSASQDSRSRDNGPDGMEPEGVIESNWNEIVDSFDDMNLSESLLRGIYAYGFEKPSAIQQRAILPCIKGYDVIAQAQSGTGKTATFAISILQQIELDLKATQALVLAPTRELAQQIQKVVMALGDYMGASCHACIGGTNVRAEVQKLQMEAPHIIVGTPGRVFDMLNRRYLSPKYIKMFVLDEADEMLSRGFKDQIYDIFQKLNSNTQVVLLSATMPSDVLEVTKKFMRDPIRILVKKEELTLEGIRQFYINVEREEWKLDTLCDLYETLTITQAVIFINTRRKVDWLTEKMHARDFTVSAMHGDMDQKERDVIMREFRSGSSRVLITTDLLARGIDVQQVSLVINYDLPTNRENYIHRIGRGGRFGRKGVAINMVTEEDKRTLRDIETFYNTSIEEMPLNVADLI

As for `CONC(=O)[C@H]1[C@@H](O)[C@@]2(O)c3c(OC)cc(OC)cc3O[C@@]2(c2ccc(OC)cc2)[C@@H]1c1ccccc1`, the permeability entry in data set [1], in data set [9] and in data set [11] was “permeable” throughout. Further, the solubility in [2], in data set [5] and in [19] was more than 150 mg/mL throughout. Also, in data set [3], the inhibition entry was “Dose-dependent effect”. The remaining at 3 h in data set [4] was 100%. Also, the remaining at 1 h in data set [6] and in [10] was more than 95% in each case. In addition, the Activity entry in the data set on Mus musculus [7], with Mus musculus [8], in the data set with Mus musculus [12] and with Mus musculus [18] was “Non-toxic” throughout. The results for the concentration for half-maximal inhibition (IC50) (in the data set on BJAB; in data set [13]; in data set [14]) were 1.5 nM, 20 nM and 0.5 nM, respectively. The inhibition result in data set [15] and in data set [16] was “Active” in each case. The inhibition entry in data set [17] was “inactive”. For the same compound, in the data set on lymphoma, the result was Active. For the same compound, the fraction unbound at 4 h in [20] is 0.18.

Take `COc1ccc(C23Oc4cc(OC)cc(OC)c4C2(O)C(O)C(C(=O)NOCCO)C3c2ccccc2)cc1` (racemic): the inhibition result in data set [21] and in data set [15] was “Active” throughout.

In the case of `CONC(=O)C1C(O)C2(O)c3c(OC)cc(OC)cc3OC2(c2ccc(OC)cc2)C1c1ccccc1` (racemic), the inhibition entry in data set [15] was “Active”.

Consider `COC(=O)[C@H]1[C@@H](O)[C@@]2(O)c3c(OC)cc(O[C@@H]4O[C@@H]([C@H](O)CO)CO[C@H]4OC)cc3O[C@@]2(c2ccc(OC)cc2)[C@@H]1c1ccccc1`, for which the inhibition entry in data set [3] was “Dose-dependent effect”. In addition, the inhibition entry (in the data set on BJAB; in data set [13]; in data set [14]; in data set [16]) was “Active” each time. Also, in data set [17], the inhibition entry was “inactive”. Moreover, the outcome with lymphoma was Active.

Regarding `CONC(=O)[C@@H]1[C@H](O)[C@]2(O)c3c(OC)cc(OC)cc3O[C@]2(c2ccc(OC)cc2)[C@H]1c1ccccc1`, the inhibition result in data set [15] is “inactive”.

Regarding `COc1ccc(C23Oc4cc(OC)cc(OC)c4C2(O)C(O)C(C(=O)NOCC2CC2)C3c2ccccc2)cc1` (racemic), in [15], the inhibition result is “Active”.

In the case of `COc1ccc(C23Oc4cc(OC)cc(OC)c4C2(O)C(O)C(C(=O)NOCCOCCOCCNC(C)=O)C3c2ccccc2)cc1` (racemic), the inhibition entry in [21] and in data set [15] was “Active” throughout.

With `COc1ccc([C@@]23Oc4cc(OC)cc(OC)c4[C@]2(O)[C@H](O)[C@H](C(=O)c2ccc(CO)o2)[C@H]3c2ccccc2)cc1`, the inhibition result in [15] is “Active”.

The values are drawn from ChEMBL document CHEMBL2057099, “Synthesis of rocaglamide hydroxamates and related compounds as eukaryotic translation inhibitors: synthetic and biological studies” (J Med Chem, 2012).
